From ChEMBL document CHEMBL1147383, “Use of alkenylresorcinols from Ononis speciosa as synthetic precursors of compounds with potential biological activity” (J Nat Prod, 1993)
The source made the active and inactive calls.

Tests used:
Aspergillus niger = test: Antifungal activity against Aspergillus niger ATCC 9142 after 18 hrs by disk diffusion assay; assay type: functional, organism-based
Method in brief: (§1)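 Filamentous fungi were grown on Sabouraud agar with chloramphenicol at 28°. Plates were inoculated with 0.1 ml of 8-h cultures. 6-mm disks bearing 100 or 200 µg were applied. Plates were kept at 4° for 1 h, then incubated. Inhibition halo diameter (mm) was read at 18 h.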

Proteus = test: Antibacterial activity against Proteus after 18 hrs by disk diffusion assay; assay type: functional, organism-based
Method in brief: (§2)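 Gram-negative strains were grown in brain-heart agar and incubated at 37°. BHA plates were inoculated with 0.1 ml of 8-h cultures. 6-mm paper disks carried 100 or 200 µg of compound. Plates stood 1 h at 4° to allow diffusion before incubation. The inhibition halo diameter (mm) was measured after 18 h.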

Salmonella = test: Antibacterial activity against Salmonella after 18 hrs by disk diffusion assay; assay type: functional, organism-based; method in brief: as §2
Priestia megaterium [1] = test: Antibacterial activity against Bacillus megaterium at 200 ug/disk after 18 hrs by disk diffusion assay; assay type: functional
Method in brief: (§3)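 Disk diffusion. Gram-positive strains were grown in brain-heart agar and incubated at 28°. BHA plates were seeded with 0.1 ml of 8-h cultures. 6-mm paper disks were loaded with 100 or 200 µg of compound. Plates were held at 4° for 1 h for diffusion, then incubated. Growth-inhibition halo diameter (mm) was read at 18 h.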

Niallia circulans [2] = test: Antibacterial activity against Bacillus circulans at 200 ug/disk after 18 hrs by disk diffusion assay; assay type: functional; conditions: read-out: Diameter of inhibition zone; method in brief: as §3
[3] = system: Pseudomonas reptilivorous; test: Antibacterial activity against Pseudomonas reptilovora after 18 hrs by disk diffusion assay; assay type: functional, organism-based; method in brief: as §2
Bacillus licheniformis [4] = test: Antibacterial activity against Bacillus licheniformis CECT20 at 200 ug/disk after 18 hrs by disk diffusion assay; assay type: functional; conditions: read-out: Diameter of inhibition zone; method in brief: as §3
Saccharomyces cerevisiae [5] = test: Antifungal activity against Saccharomyces cerevisiae K-2 after 18 hrs by disk diffusion assay; assay type: functional, organism-based
Method in brief: (§4)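 Yeast strains were grown in YEPG at 28°. Plates were seeded with 0.1 ml of 8-h-old cultures. 6-mm paper disks were impregnated with 100 or 200 µg. Diffusion ran 1 h at 4°, followed by incubation. Zone of growth inhibition (diameter, mm) was recorded 18 h after incubation.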

Bacillus subtilis [6] = test: Antibacterial activity against Bacillus subtilis CECT 397 at 100 ug/disk after 18 hrs by disk diffusion assay; assay type: functional; method in brief: as §3
Botrytis cinerea [7] = test: Antifungal activity against Botrytis cinerea CECT 2100 after 18 hrs by disk diffusion assay; assay type: functional, organism-based
Method in brief: (§5)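 Botrytis strains were grown on potato agar at 28°. Plates were inoculated with 0.1 ml of 8-h cultures. 6-mm paper disks were impregnated with 100 or 200 µg. Plates were held 1 h at 4° for diffusion, then incubated. Growth-inhibition halo diameter (mm) was read 18 h after incubation.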

Bacillus licheniformis [8] = test: Antibacterial activity against Bacillus licheniformis CECT20 at 100 ug/disk after 18 hrs by disk diffusion assay; assay type: functional; conditions: read-out: Diameter of inhibition zone; method in brief: as §3
Enterococcus faecalis [9] = test: Antibacterial activity against Enterococcus faecalis S-86 at 100 ug/disk after 18 hrs by disk diffusion assay; assay type: functional; conditions: read-out: Diameter of inhibition zone; method in brief: as §3
Staphylococcus aureus = test: Antibacterial activity against Staphylococcus aureus ATCC 8 at 200 ug/disk after 18 hrs by disk diffusion assay; assay type: functional; conditions: for zone of inhibition at 200 µg/disc: ATCC 8, 18 h, read-out: Diameter of inhibition zone; method in brief: as §3
Niallia circulans [10] = test: Antibacterial activity against Bacillus circulans at 100 ug/disk after 18 hrs by disk diffusion assay; assay type: functional; conditions: for zone of inhibition at 100 µg/disc: read-out: Diameter of inhibition zone; method in brief: as §3
Saccharomyces cerevisiae [11] = test: Antifungal activity against Saccharomyces cerevisiae X-3 after 18 hrs by disk diffusion assay; assay type: functional, organism-based; method in brief: as §4
Bacillus subtilis [12] = test: Antibacterial activity against Bacillus subtilis CECT 397 at 200 ug/disk after 18 hrs by disk diffusion assay; assay type: functional; method in brief: as §3
Pseudomonas fluorescens = test: Antibacterial activity against Pseudomonas fluorescens N5 after 18 hrs by disk diffusion assay; assay type: functional, organism-based; method in brief: as §2
Botrytis cinerea [13] = test: Antifungal activity against Botrytis cinerea CECT 2850 after 18 hrs by disk diffusion assay; assay type: functional, organism-based; method in brief: as §5
Escherichia coli = test: Antibacterial activity against Escherichia coli U9 after 18 hrs by disk diffusion assay; assay type: functional, organism-based; method in brief: as §2
Alcaligenes faecalis = test: Antibacterial activity against Alcaligenes faecalis after 18 hrs by disk diffusion assay; assay type: functional, organism-based; method in brief: as §2
Fusarium fujikuroi = test: Antifungal activity against Gibberella fujikuroi IMI 58289 after 18 hrs by disk diffusion assay; assay type: functional, organism-based; method in brief: as §1
Micrococcus luteus = test: Antibacterial activity against Micrococcus lysodeikticus at 200 ug/disk after 18 hrs by disk diffusion assay; assay type: functional; conditions: read-out: Diameter of inhibition zone; method in brief: as §3
Saccharomyces cerevisiae [14] = test: Antifungal activity against Saccharomyces cerevisiae S1 after 18 hrs by disk diffusion assay; assay type: functional, organism-based; method in brief: as §4
Enterococcus faecalis [15] = test: Antibacterial activity against Enterococcus faecalis S-86 at 200 ug/disk after 18 hrs by disk diffusion assay; assay type: functional; conditions: read-out: Diameter of inhibition zone; method in brief: as §3
Priestia megaterium [16] = test: Antibacterial activity against Bacillus megaterium at 100 ug/disk after 18 hrs by disk diffusion assay; assay type: functional; method in brief: as §3
[17] = read-out: Diameter of inhibition zone

CCCCC[C@H](/C=C\CCCCCCCc1cc(O)cc(O)c1C(=O)O)OC(C)=O
15 mm: zone of inhibition at 200 µg/disc (Enterococcus faecalis [15])
22 mm: zone of inhibition at 200 µg/disc (Bacillus licheniformis [4])
9 mm: zone of inhibition at 200 µg/disc (Niallia circulans [2])
inactive: Activity (Aspergillus niger) | Activity (Proteus) | Activity (Salmonella) | Activity [3] | Activity (Saccharomyces cerevisiae [5]) | Activity (Botrytis cinerea [7]) | Activity (Saccharomyces cerevisiae [11]) | Activity (Pseudomonas fluorescens) | Activity (Botrytis cinerea [13]) | Activity (Escherichia coli) | Activity (Alcaligenes faecalis) | Activity (Fusarium fujikuroi) | Activity (Saccharomyces cerevisiae [14])
7 mm: zone of inhibition at 200 µg/disc (Priestia megaterium [1]; [17]) | zone of inhibition at 100 µg/disc (Bacillus subtilis [6]; [17]) | zone of inhibition at 200 µg/disc (Staphylococcus aureus) | zone of inhibition at 100 µg/disc (Priestia megaterium [16]; [17])
13 mm: zone of inhibition at 100 µg/disc (Enterococcus faecalis [9]) | zone of inhibition at 200 µg/disc (Micrococcus luteus)
18 mm: zone of inhibition at 100 µg/disc (Bacillus licheniformis [8])
8 mm: zone of inhibition at 100 µg/disc (Niallia circulans [10]) | zone of inhibition at 200 µg/disc (Bacillus subtilis [12]; [17])

CCCCC[C@H](/C=C\CCCCCCCc1cc(O)cc(O)c1)OC(C)=O
7 mm: zone of inhibition at 200 µg/disc (Niallia circulans [2]) | zone of inhibition at 100 µg/disc (Bacillus licheniformis [8]) | zone of inhibition at 100 µg/disc (Enterococcus faecalis [9]) | zone of inhibition at 100 µg/disc (Niallia circulans [10]) | zone of inhibition at 200 µg/disc (Micrococcus luteus)
9 mm: zone of inhibition at 200 µg/disc (Bacillus licheniformis [4])
6 mm: zone of inhibition at 200 µg/disc (Enterococcus faecalis [15])
inactive: Activity (Aspergillus niger) | Activity (Proteus) | Activity (Salmonella) | Activity (Priestia megaterium [1]) | Activity [3] | Activity (Saccharomyces cerevisiae [5]) | Activity (Bacillus subtilis [6]) | Activity (Botrytis cinerea [7]) | Activity (Staphylococcus aureus) | Activity (Saccharomyces cerevisiae [11]) | Activity (Bacillus subtilis [12]) | Activity (Pseudomonas fluorescens) | Activity (Botrytis cinerea [13]) | Activity (Escherichia coli) | Activity (Alcaligenes faecalis) | Activity (Fusarium fujikuroi) | Activity (Saccharomyces cerevisiae [14]) | Activity (Priestia megaterium [16])

CCCCCC/C=C\CCCCCCCc1cc(O)cc(O)c1C(=O)O
16 mm: zone of inhibition at 100 µg/disc (Enterococcus faecalis [9])
30 mm: zone of inhibition at 200 µg/disc (Enterococcus faecalis [15])
inactive: Activity (Aspergillus niger) | Activity (Proteus) | Activity (Salmonella) | Activity (Priestia megaterium [1]) | Activity [3] | Activity (Saccharomyces cerevisiae [5]) | Activity (Bacillus subtilis [6]) | Activity (Botrytis cinerea [7]) | Activity (Niallia circulans [10]) | Activity (Saccharomyces cerevisiae [11]) | Activity (Bacillus subtilis [12]) | Activity (Pseudomonas fluorescens) | Activity (Botrytis cinerea [13]) | Activity (Escherichia coli) | Activity (Alcaligenes faecalis) | Activity (Fusarium fujikuroi) | Activity (Saccharomyces cerevisiae [14]) | Activity (Priestia megaterium [16])
7 mm: zone of inhibition at 200 µg/disc (Niallia circulans [2]) | zone of inhibition at 200 µg/disc (Staphylococcus aureus) | zone of inhibition at 200 µg/disc (Micrococcus luteus)
15 mm: zone of inhibition at 200 µg/disc (Bacillus licheniformis [4]) | zone of inhibition at 100 µg/disc (Bacillus licheniformis [8])
